The source of these data is ChEMBL document CHEMBL4680142, “Thiazolidine-2,4-dione-based irreversible allosteric IKK-β kinase inhibitors: Optimization into in vivo active anti-inflammatory agents” (Eur J Med Chem, 2020).

For series [1], the target named is T1, Inhibitor of nuclear factor kappa-B kinase subunit beta (Homo sapiens) (UniProt O14920).
T1 sequence (whole entry): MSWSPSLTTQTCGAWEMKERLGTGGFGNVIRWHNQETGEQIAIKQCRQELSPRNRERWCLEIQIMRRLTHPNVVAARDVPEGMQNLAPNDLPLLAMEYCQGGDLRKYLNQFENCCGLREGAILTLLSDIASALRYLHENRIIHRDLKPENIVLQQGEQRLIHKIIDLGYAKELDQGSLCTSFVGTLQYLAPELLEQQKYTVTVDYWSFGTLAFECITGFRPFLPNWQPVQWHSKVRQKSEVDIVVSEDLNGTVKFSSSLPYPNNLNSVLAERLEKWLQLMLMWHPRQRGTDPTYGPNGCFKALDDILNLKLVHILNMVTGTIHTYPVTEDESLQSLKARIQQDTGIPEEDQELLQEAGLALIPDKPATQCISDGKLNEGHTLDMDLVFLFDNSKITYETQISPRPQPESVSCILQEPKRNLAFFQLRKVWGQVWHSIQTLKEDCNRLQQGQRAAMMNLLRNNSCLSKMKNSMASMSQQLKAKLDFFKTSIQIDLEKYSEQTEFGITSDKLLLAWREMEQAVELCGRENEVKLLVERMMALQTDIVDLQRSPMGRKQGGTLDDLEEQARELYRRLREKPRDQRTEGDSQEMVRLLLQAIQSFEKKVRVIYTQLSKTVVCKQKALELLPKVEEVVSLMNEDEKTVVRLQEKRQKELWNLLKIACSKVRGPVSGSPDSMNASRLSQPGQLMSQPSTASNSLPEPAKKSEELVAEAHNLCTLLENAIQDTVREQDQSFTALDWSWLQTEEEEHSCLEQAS
The experiment in a line: Allosteric inhibition of IKKbeta (unknown origin) assessed as inactivation constant using 5FAM-GRHDSGLDSMK-NH2 as substrate incubated for 10 mins followed by substrate addition and measured upto 60 mins by TR-FRET assay. To be noted: filed as negative allosteric modulator, time 70.0 min. In short, it runs like this:
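IKK2 (0.5 µg/mL) in 10 mM Tris-HCl pH 7.2, 10 mM MgCl2, 0.05% NaN3, 1 mM DTT, 0.01% Tween-20, room temperature. Compound (30 to 0.001 µM, ten roughly three-fold dilutions) preincubated 10 min with enzyme. Reaction started with 1 µM 5FAM-IκBα peptide and 3 µM ATP, run 0, 20, 40 or 60 min. IMAP binding reagent/terbium donor detection, TR-FRET read at 495/520 nm. Kobs fitted against concentration by nonlinear regression.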

The subject of series [2] is RAW264.7. The experiment in a line: Antiinflammatory activity against mouse RAW264.7 cells assessed as reduction in LPS-induced IL-6 level incubated for 1 hr followed by LPS stimulation and measured after 24 hrs by ELISA. In kind it is functional, cell-based. In outline: (§1)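 RAW 264.7 cells (DMEM, 10% FBS, 37 °C, 5% CO2) plated at 2×10^5 cells/mL and left overnight. Compounds (0.1, 1, 10 µM) or NS-398 given for 1 h, then LPS 10 ng/mL for 24 h. Culture medium assayed by ELISA: competitive colorimetric for PGE2/TNF-α, mouse DuoSet for TNF-α/IL-6. IC50 is the concentration lowering the mediator to 50%.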

Series [3] deals with RAW264.7. The experiment in a line: Antiinflammatory activity against mouse RAW264.7 cells assessed as reduction in LPS-induced PGE2 production at 0.1 to 1 uM incubated for 1 hr followed by LPS stimulation and measured after 24 hrs by ELISA. In kind it is functional, cell-based. To be noted: dose 0.1-1 µM, time 25.0 hrs. In short, it runs like this:
as §1
(In general: ELISA stands for enzyme-linked immunosorbent assay.)

The target of series [4] is T2, Inhibitor of nuclear factor kappa-B kinase subunit beta (Homo sapiens, UniProt O14920).
T2 sequence (O14920 whole entry): T1 sequence (whole entry)
The experiment in a line: Allosteric inhibition of IKKbeta (unknown origin) using 5FAM-GRHDSGLDSMK-NH2 as substrate incubated for 10 mins followed by substrate addition and measured after 40 mins by TR-FRET assay. In short, it runs like this: (§2)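 Kinetic IMAP TR-FRET run with 0.5 µg/mL IKK2 in 10 mM Tris-HCl pH 7.2, 10 mM MgCl2, 0.05% NaN3, 1 mM DTT, 0.01% Tween-20. Compound (ten doses, 30 to 0.001 µM) pre-incubated with enzyme 10 min, then 1 µM IκBα-derived substrate and 3 µM ATP added. Room temperature. Reactions run 0, 20, 40 or 60 min. Ten-point curves fitted by nonlinear regression.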

The subject of series [5] is RAW264.7. The experiment in a line: Antiinflammatory activity against mouse RAW264.7 cells assessed as reduction in LPS-induced PGE2 level incubated for 1 hr followed by LPS stimulation and measured after 24 hrs by ELISA. In kind it is functional, cell-based. In outline:
as §1

Series [6] deals with T2, Inhibitor of nuclear factor kappa-B kinase subunit beta. The experiment in a line: Allosteric inhibition of IKKbeta (unknown origin) using 5FAM-GRHDSGLDSMK-NH2 as substrate incubated for 10 mins followed by substrate addition and measured after 20 mins by TR-FRET assay. In short, it runs like this:
as §2
In general terms: In TR-FRET formats the signal depends on donor and acceptor labels being close together.

Series [7] has the same target. The experiment in a line: Allosteric inhibition of IKKbeta (unknown origin) using 5FAM-GRHDSGLDSMK-NH2 as substrate pretreated for 10 mins followed measured after 2 hrs by TR-FRET assay. In short, it runs like this: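 Enzyme: 0.5 µg/mL IKK2, in 10 mM Tris-HCl pH 7.2, 10 mM MgCl2, 0.05% NaN3, 1 mM DTT, 0.01% Tween-20. Compound at 10 µM pre-incubated 10 min, then 1 µM 5-FAM IκBα peptide and 3 µM ATP added. Reaction 2 h at room temperature. IMAP binding reagent/terbium detection mix added 15 h before reading. TR-FRET read with 340 nm excitation, emission 495/520 nm. Percent inhibition or IC50 derived.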

The nature of series [8]: Effect on NO production in non-stimulated mouse RAW264.7 cells at 10 uM after 24 hrs by Griess reagent based assay. To be noted: raw264.7, 24 h.
Series [9] is described as follows: Metabolic stability in human liver microsomes assessed as half life at 1 uM measured upto 1 hrs by LC-MS/MS analysis. The series is classed as ADME, Microsome. In short, it runs like this: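 Pooled human liver microsomes (0.5 mg/mL protein) with 1 µM compound at 37 °C. Reaction stopped at 0, 5, 15, 30 and 60 min and analysed by LC-MS/MS. Amount remaining expressed as % of initial concentration. Mibefradil run as reference.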
In general terms: Liver microsomes are a subcellular fraction often used to study metabolism.

Series [10] has as its system RAW264.7. The experiment in a line: Antiinflammatory activity against mouse RAW264.7 cells assessed as reduction in LPS-induced PGE2 production at 10 uM incubated for 1 hr followed by LPS stimulation and measured after 24 hrs by ELISA (reference value: 33.64 ng/ml). To be noted: time 25 hrs. The series is classed as functional. In outline:
as §1

Series [11] has as its system Mus musculus. The experiment in a line: Antiinflammatory activity against LPS-induced sepsis C57BL/6 mouse model assessed as organism survival rate at 5 to 50 mg/kg, po administered 1 hr before LPS stimulation and measured after 16 hrs relative to control. Particulars: dose 5-50 mg/kg, time 17 hrs. The series is classed as functional. In short, it runs like this: (§3)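 Male C57BL/6 mice (6 or 10 weeks), water only for 24 h beforehand. Compound given orally at 5 or 50 mg/kg 1 h before intraperitoneal injection of LPS (Salmonella enterica serotype enteritidis, 25 mg/kg in PBS); controls received PBS. Survival monitored for 36 h.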

The subject of series [12] is Mus musculus. The experiment in a line: Antiinflammatory activity against LPS-induced sepsis C57BL/6 mouse model assessed as organism survival rate at 5 to 50 mg/kg, po administered 1 hr before LPS stimulation and measured after 36 hrs relative to control. The series is classed as functional. To be noted: dose 5-50 mg/kg, time 37 hrs. In outline:
as §3

Activity calls are given as the source filed them.

In general, IC50 refers to the concentration at which inhibition is half-maximal. Broadly, the half-life is the time needed for the level to fall by half in the phase considered. Consider `CN1CCN(CCCCCOc2cccc(N3C(=O)S/C(=C\c4ccc(Oc5ccc([N+](=O)[O-])cc5)cc4)C3=O)c2)CC1`, for which, in series [1], the Kinact was 0.027 min⁻¹. In addition, the IC50 with RAW264.7 [2] is greater than 10000 nM; in [4], 219 nM; in the series on RAW264.7 [5], greater than 10000 nM; in [6], 245 nM; in series [7] it was 220 nM. Moreover, the result in the series with RAW264.7 [3] was inactive. Further, the Activity entry in series [8] is “Non-Toxic”; in the series on RAW264.7 [10], 19.04 ng/mL. For the same molecule, the half-life at 1 µM in series [9] is 60 min.

Turning to `CN1CCN(CCCOc2ccc(N3C(=O)S/C(=C\c4ccc(Oc5ccc(C#N)cc5)cc4)C3=O)cc2)CC1`, the Kinact in series [1] was found to be 0.013 min⁻¹. For the same molecule, the IC50 was greater than 10000 nM with RAW264.7 [2]; 251 nM in series [4]; 9830 nM in the series with RAW264.7 [5]; 347 nM in series [6]; 200 nM in series [7]. Also, the values for the Survival with Mus musculus [11] and in the series on Mus musculus [12] were 100% and 80%, respectively. The Activity entry is “Non-Toxic” in series [8] and 16.53 ng/mL in the series on RAW264.7 [10]. Further, the half-life at 1 µM in series [9] worked out at 20 min.
